WT yeast gro inh = growth inhibition of WT yeast, mitochondrial fusion screen; mitochondrial fusion phenotypic screen, WT strain; inhibition, % at 10 µM; 190,000 tested, 2.1% active; in the data active means inhibition above about 58%; tested in S. cerevisiae
PMI activator = activators of human phosphomannose isomerase; activation factor at 20 µM; AID 1214; purified human PMI, coupled resazurin fluorescence, 20 min; stronger effect = higher value; 1 = vehicle control, 0 substrate-free wells; 190,000 tested, 0.005% active; P34949;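 active means activation factor of 2 or more at 20 µM, relative to plate controls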
Target sequence (P34949 whole entry, looked up): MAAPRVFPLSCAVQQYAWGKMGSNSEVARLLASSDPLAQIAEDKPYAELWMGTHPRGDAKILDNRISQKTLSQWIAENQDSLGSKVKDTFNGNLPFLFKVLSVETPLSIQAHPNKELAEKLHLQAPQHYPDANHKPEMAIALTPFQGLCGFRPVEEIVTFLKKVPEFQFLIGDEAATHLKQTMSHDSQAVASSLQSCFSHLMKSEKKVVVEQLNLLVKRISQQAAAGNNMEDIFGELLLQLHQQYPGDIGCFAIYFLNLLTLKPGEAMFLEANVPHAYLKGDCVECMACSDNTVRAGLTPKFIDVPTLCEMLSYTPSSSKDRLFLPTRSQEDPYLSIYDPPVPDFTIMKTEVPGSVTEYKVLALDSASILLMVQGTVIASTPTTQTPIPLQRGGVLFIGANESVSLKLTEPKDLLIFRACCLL
L major viab = inhibitors of Leishmania major promastigote growth | inhibition, % at 10 µM | 200,000 tested, 9% active | Leishmania major promastigotes, resazurin fluorescence viability; in the data active means inhibition above about 50%;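 further: promastigotes grown with compound for 44 hours at 28 °C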
Diaphorase act = counter-screen for diaphorase-based assays: diaphorase activators and chemical reducers; activation factor at 20 µM; Diaphorase/resazurin coupled assay, resorufin fluorescence, 16 min; stronger effect = higher value; 1 = vehicle wells, 0 = NADH-free wells; 190,000 tested, 0.005% active;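 active means diaphorase activity raised at least twofold by the compound at 20 µM; inactive means activation factor below 2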
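Material: Clostridium kluyveri diaphorase, purified enzyme; Quantity: enzyme 0.07 U/mL final; Medium: HEPES pH 7.4 buffer with MgCl2 and Tween 20; Dosing: single compound dose of 20 µM, 1% DMSO final; Schedule: 16 min reaction at room temperature; Measured by: red resorufin fluorescence at 544/590 nm excitation/emission.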
PMI act hi M6P = PMI (human) activation, high substrate; P34949; coupled PMI enzyme assay, resazurin fluorescence, 20 min; stronger effect = higher value; 1 = untreated enzyme, 0 = substrate-free blank; activation factor at 20 µM; 190,000 tested, 0.34% active;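 active means activation factor of 2 or more at 20 µM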
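Material: human phosphomannose isomerase with PGI, G6PDH, diaphorase coupling enzymes; amount: PMI at 15 ng/mL final; also added: Mannose-6-phosphate 1.0 mM (near-saturating) plus 0.22 mM NADP+; incubation: enzyme reaction with compound 20 min at room temperature; signal: resorufin fluorescence (Ex 544/Em 590 nm) from resazurin via diaphorase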
Each line names hits and unclear results; the compound was inactive in the other large screens. Hits are enriched below; roughly 10% of the tested compounds scored in any of these assays.

Cc1ccc(NC(CNS(=O)(=O)c2ccc(Cl)cc2)c2ccccc2)cc1 (centres undefined)	WT yeast gro inh 87.7, L major viab 53.5
O=C(O)c1cccc(N/N=C/c2sc(N3CCOCC3)nc2-c2ccccc2)c1	PMI act hi M6P 2.5
Cc1cc(N2CCN(C)CC2)nc2ccc(NC(=O)c3ccc(Br)o3)cc12	L major viab 92
CO/N=C(\C(=O)O)c1csc(NN=C(C)C)n1	none
COC(=O)c1sccc1N(C)S(C)(=O)=O	none
O=S1(=O)CCC(NC(=S)NC2CCS(=O)(=O)C2)C1 (centres undefined)	none
CCC(c1nnnn1C1CCCC1)N1CCN(c2cccc(OC)c2)CC1 (centres undefined)	none
COc1cccc(NC(=S)N(CCCN2CCCC2)Cc2ccco2)c1	none
O=C(CN1C(=O)CCC1=O)c1ccc(-c2ccccc2)cc1	none
CC1CCC2(CC1)NC(=O)N(Cc1cccc(C(F)(F)F)c1)C2=O (centres undefined)	L major viab 100.3
CCO[C@H]1OC(C(=O)N2CCN(Cc3ccc4c(c3)OCO4)CC2)=C[C@@H](c2csc3ccccc23)[C@@H]1CCCO	L major viab 73.8
Cc1ccc(C(C)C)c(OCCCN2CC(C)OC(C)C2)c1 (centres undefined)	L major viab 97
O=C(c1cc2ccccc2oc1=O)N(Cc1ccccc1)Cc1ccc2c(c1)OCO2	L major viab 61.0
CCc1ccc(C(=O)c2cnc3ccc(OC)cc3c2N2CCN(CC)CC2)cc1	L major viab 68.9
COc1cccc(Nc2cc(C)nc3ccccc23)c1	L major viab 88
O=[N+]([O-])c1ccc(Oc2ccc(S(=O)(=O)N3CCCCC3)cc2)cc1	none
O=c1[nH]c(N/N=C\c2ccc(F)cc2)nc2ccccc12	L major viab 64.6
Cc1ccc(NC(=O)/C=C/c2ccc3c(c2)OCO3)nc1	none
COc1ccccc1COC(=O)Nc1c(C)nn(C)c1Cl	none
CN(Cc1cn(-c2ccccc2)nc1-c1cc2ccccc2o1)C(=O)CCC(=O)O	none
S=C(NCc1ccc(Cl)cc1Cl)NC1CCCCC1	WT yeast gro inh 83.4
Cc1ccc(-c2onc3ccc(C4(C)OCCO4)cc23)cc1	none
CC(C)CNC(=O)c1cccc(NC(=O)Cc2ccc(Cl)cc2)c1	none
O=c1c2c([nH]c3ccccc13)CCCC2	L major viab 54.9
c1ccc(Nc2scc(-c3ccccc3)[n+]2Cc2ccco2)cc1	WT yeast gro inh 67.2
Cc1cc(NCC2CCCO2)n2c(nc3ccccc32)c1C#N (centres undefined)	none
CCOc1ccc(C(=O)/C=C/c2ccc(OC)c(OC)c2)cc1	L major viab 85.6
CCn1c2ccccc2c2nnc(NN)nc21	none
COc1ccc(C2C(C#N)=C(N)OC3=C2C(=O)CC(C)(C)C3)cc1OC (centres undefined)	none
c1ccc(-c2csc3ncnc(N4CCOCC4)c23)cc1	none (no result: PMI activator, Diaphorase act, PMI act hi M6P)
OCC1(CCOc2ccccc2)CCN(Cc2nc3ccc(F)cc3[nH]2)CC1	none
O=S(=O)(Nc1ccc(-c2csc(-c3ccccc3)n2)cc1)c1ccc(F)cc1	WT yeast gro inh 92.4
CCn1c(SCC(=O)N/N=C/c2ccc(C)s2)nc2ccccc21	none
CN(C)CCCN1c2ccccc2CCc2ccccc21	none
Cc1c(NC(=S)Nc2ccc(Cl)cc2)c(=O)n(-c2ccccc2)n1C	none
COc1ccc(C(=O)/C=C/c2ccc(O)cc2)c(O)c1CC=C(C)C	WT yeast gro inh 87
CCC(CC)C(=O)OCC(=O)Nc1cc(OC)c([N+](=O)[O-])cc1C	none
Cc1ccc(C)c(Cn2c(C(=O)OC(C)C)cc3c2ccn3C)c1	L major viab 94.8
Cc1[nH]c2ccccc2c1C(=O)CN1CCN(C2CCCCC2)CC1	none
C#CCSc1nc(N)c2c(n1)OC(N)=C(C#N)C2c1cccnc1 (centres undefined)	L major viab 76
COc1cc2c(cc1OC)CN(c1ccc(-c3ccccc3OC)nn1)CC2	L major viab 100.1
COc1ccc(C(=O)NCc2nnc(SCC(=O)N3CCc4ccccc43)n2Cc2ccccc2)cc1	L major viab 64.5
CCOc1ccc(N2CC(C(=O)Nc3ccccc3N3CCOCC3)CC2=O)cc1 (centres undefined)	L major viab 77
O=[N+]([O-])c1cccc(-c2nc(NCc3ccccc3)c3ccccc3n2)c1	L major viab 58
COCCn1c(-c2ccc(Cl)cc2)cnc1SCC(=O)NCCc1ccc(OC)c(OC)c1	L major viab 70
Sc1oc(-c2ccccc2)cc1C=Nc1ccccc1	none
O=C1OCC=C1NNC(=O)c1cccnc1	none
O=C(OCc1ccc(Cl)cc1Cl)c1ccncc1	none
Cc1nc(SCc2ccccc2)c([N+](=O)[O-])[nH]1	L major viab 54.1
COc1ccc(C(=O)NC(=S)Nc2cccnc2)cc1[N+](=O)[O-]	none
O=C1Nc2ccc(Cl)cc2C12Nc1ccccc1-c1nnc(SCc3ccccc3F)nc1O2 (centres undefined)	WT yeast gro inh 69
Cc1ccc(S(=O)(=O)c2nc(NCCN(C)C)sc2Cl)cc1	L major viab 89.0
COc1ccc(-c2cn3c(C)c(C(=O)Nc4ccncc4)sc3n2)cc1	L major viab 100
CCN(CC)CCNCc1cc(Cl)ccc1OCc1ccccc1F	L major viab 99.1
OCC1(Cc2ccc(Cl)cc2)CCN(CCCc2ccccc2)CC1	L major viab 95
CCn1cc(-c2cc(C(=O)O)c3ccccc3n2)cn1	none
COCC(C)NC(=O)CSc1nnc(-c2cccc(S(=O)(=O)N3CCCCC3)c2)o1 (centres undefined)	none
CC1CCCCN1C(=O)C(Cc1ccccc1)N1C(=O)C2CCCCC2C1=O (centres undefined)	L major viab 62
CSc1cccc(NC(=S)N2CCCN(Cc3cccc(Cl)c3)C2)c1	L major viab 90.0
O=C(CNCC1CCCO1)Nc1ccccc1N1CCCCCC1 (centres undefined)	none
CC(C)(C)NC(=O)C(Cc1ccccc1)NS(=O)(=O)c1cccc2nsnc12 (centres undefined)	none
S=C(Nc1ccc(Cl)cc1)NC1CCN(Cc2ccccc2)CC1	L major viab 99
O=C(COC(=O)c1c2c(nc3ccccc13)CCCC2)c1cccs1	none
COc1ccccc1NC(=O)COc1cc(Br)c(CNCCCN2CCOCC2)cc1OC	L major viab 55
CON/C=N/C(=S)Nc1ncc(C(F)(F)F)cc1Cl	none
CCN(CC)c1ccc(NC(=O)C2CC(=O)N(Cc3ccccc3)C2)cc1 (centres undefined)	none

High-throughput results as filed in PubChem BioAssay.
